{"data": "Results pooled from the literature", "TDP1": "Tyrosyl-DNA phosphodiesterase 1 (TDP1, Homo sapiens, UniProt Q9NUW8)", "PRMT3": "Protein arginine N-methyltransferase 3 (PRMT3, Homo sapiens, UniProt O60678)", "Rhomboid protease AarA": "Rhomboid protease AarA (Providencia stuartii, UniProt P46116)", "PTK2": "Focal adhesion kinase 1 (PTK2, Homo sapiens, UniProt Q05397)", "GSR": "Glutathione reductase, mitochondrial (GSR, Homo sapiens, UniProt P00390)", "MAOA": "Amine oxidase [flavin-containing] A (MAOA, Homo sapiens, UniProt P21397)", "LDHA": "L-lactate dehydrogenase A chain (LDHA, Homo sapiens, UniProt P00338)", "SLC22A6": "Solute carrier family 22 member 6 (SLC22A6, Homo sapiens, UniProt Q4U2R8)", "note": "Compare with care: the assays were run in different laboratories."}
{"Compound": "COc1cc2c(OC)nc3c4cc5c(cc4cc(OCCCN(C)C)c3c2cc1OC)OCO5", "target": "TDP1", "assay": "enzyme activity, inhibitor, fluorescence", "IC50": "1.7 µM"}
{"Compound": "Nc1ncnc2c1ncn2[C@@H]1O[C@H](CSCCNC(=O)NC2CCCCC2)[C@@H](O)[C@H]1O", "target": "PRMT3", "assay": "enzyme activity, inhibitor, fluorescence", "IC50": "> 100 µM"}
{"Compound": "O=C(Cc1cccs1)N[C@@H]1C(=O)N2C(C(=O)[O-])=C(C[n+]3ccccc3)CS[C@H]12", "target": "Rhomboid protease AarA", "assay": "enzyme activity, inhibitor, fluorescence", "IC50": "18 µM"}
{"Compound": "C=CC(=O)Nc1cc(Nc2nccc(Nc3cc(Cl)c(F)cc3C(C)(C)O)n2)c(OC)cc1N1CC[C@@H](N(C)C)C1", "target": "PTK2", "assay": "enzyme activity, inhibitor", "setting": "with preincubation", "IC50": "0.255 µM"}
{"Compound": "CCOc1ccc2c(-c3cc(C)nc(Nc4cc(OC)cc(C(F)(F)F)c4)n3)cnn2n1", "target": "Homeodomain-interacting protein kinase 3 (HIPK3, Homo sapiens, UniProt Q9H422)", "assay": "enzyme activity, inhibitor", "IC50": "> 10 µM"}
{"Compound": "CSc1ccc(/C=C2/C(C)=C(CC(=O)O)c3cc(F)ccc32)cc1", "target": "Cone cGMP-specific 3',5'-cyclic phosphodiesterase subunit alpha' (PDE6C, Homo sapiens, UniProt P51160)", "assay": "enzyme activity, inhibitor", "IC50": "> 100 µM"}
{"Compound": "CN(C)CCCN1c2ccccc2Sc2ccc(Cl)cc21", "target": "GSR", "assay": "enzyme activity, inhibitor, absorbance", "IC50": "> 100 µM"}
{"Compound": "O=C1C[C@@H](c2cc(O)cc(O)c2)Oc2cc(O)ccc21", "target": "MAOA", "assay": "enzyme activity, inhibitor", "IC50": "13.6 µM"}
{"Compound": "C[C@@H]1C[C@H]2O[C@@H]2/C=C\\C=C\\C(=O)Cc2c(Cl)c(O)cc(O)c2C(=O)O1", "target": "Mitogen-activated protein kinase kinase kinase 7 (MAP3K7, Homo sapiens, UniProt O43318)", "assay": "enzyme activity, inhibitor, ATP luminescence", "IC50": "> 10 µM"}
{"Compound": "CCCCN1/C(=C/C=C(Br)/C=C/C2=[N+](CCCC)c3ccc(Br)cc3C2(C)C)C(C)(C)c2cc(Br)ccc21", "target": "PRMT3", "assay": "enzyme activity, inhibitor, radiometric", "IC50": "4.09 µM"}
{"Compound": "COc1cc2c(OC)nc3c4cc5c(cc4cc(OCCCN4CCCC4)c3c2cc1OC)OCO5", "target": "TDP1", "assay": "enzyme activity, inhibitor", "IC50": "5.5 to 13 µM"}
{"Compound": "NS(=O)(=O)c1cccc(Cc2c(-c3ccc(F)c(F)c3)[nH]n(-c3nc(C(=O)O)cs3)c2=O)c1", "target": "LDHA", "assay": "enzyme activity, inhibitor", "IC50": "> 50 µM"}
{"Compound": "C[C@H]1Oc2cc(cnc2N)-c2c(nn(C)c2C#N)CN(C)C(=O)c2ccc(F)cc21", "target": "PTK2", "assay": "enzyme activity, inhibitor, radiometric", "IC50": "0.004 µM"}
{"Compound": "Nc1ncnc2c1ncn2[C@@H]1O[C@H](CSCCNC(=O)Nc2cccc3ccccc23)[C@@H](O)[C@H]1O", "target": "PRMT3", "assay": "enzyme activity, inhibitor, fluorescence", "IC50": "81 µM"}
{"Compound": "CCS(=O)(=O)N1CC(CC#N)(n2cc(-c3ncnc4[nH]ccc34)cn2)C1", "target": "SLC22A6", "assay": "transporter uptake, inhibitor", "IC50": "> 100 µM"}
{"Compound": "COc1cc(C[C@H]2C(=O)OC[C@@H]2Cc2ccc(OC)c(OC)c2)ccc1O", "target": "High affinity 3',5'-cyclic-AMP phosphodiesterase 7A (PDE7A, Homo sapiens, UniProt Q13946)", "assay": "enzyme activity, inhibitor", "IC50": "> 20 µM"}
{"Compound": "C[C@H](NC(=O)[C@@H](c1cccnc1)N(C(=O)CCl)c1ccc(-n2cccc2)cc1)c1ccccc1", "target": "Replicase polyprotein 1ab, main protease (rep, Severe acute respiratory syndrome coronavirus 2, UniProt P0DTD1)", "assay": "enzyme activity, inhibitor, FRET", "IC50": "0.05 µM"}
{"Compound": "O=C(Nc1ccc([N+](=O)[O-])cc1[N+](=O)[O-])c1ccccc1", "target": "MAOA", "assay": "enzyme activity, inhibitor", "IC50": "0.126 µM"}
{"Compound": "Cc1ccc(C(=O)Nc2ccc(S(=O)(=O)O)c3cc(S(=O)(=O)O)cc(S(=O)(=O)O)c23)cc1NC(=O)c1cccc(NC(=O)Nc2cccc(C(=O)Nc3cc(C(=O)Nc4ccc(S(=O)(=O)O)c5cc(S(=O)(=O)O)cc(S(=O)(=O)O)c45)ccc3C)c2)c1", "target": "P2X purinoceptor 4 (P2RX4, Homo sapiens, UniProt Q99571)", "assay": "calcium signal, antagonist", "IC50": "44.2 µM"}
{"Compound": "Clc1ccc2c(c1)N(CCCN1CCN(CCCc3ccccc3)CC1)c1ccccc1S2", "target": "GSR", "assay": "enzyme activity, inhibitor, absorbance", "IC50": "> 100 µM"}
{"Compound": "O=c1oc(Cl)c(Cl)c2ccccc12", "target": "Rhomboid protease AarA", "assay": "enzyme activity, inhibitor, fluorescence", "IC50": "10 µM"}
{"Compound": "Nc1ncnc2c1ncn2[C@@H]1O[C@H](CSCCNC(=O)Nc2ccccc2)[C@@H](O)[C@H]1O", "target": "PRMT3", "assay": "enzyme activity, inhibitor, fluorescence", "IC50": "1.9 µM"}
{"Compound": "O=C(O)CCc1nc(-c2ccccc2)c(-c2ccccc2)o1", "target": "SLC22A6", "assay": "transporter uptake, inhibitor", "IC50": "0.891 µM"}
{"Compound": "Nc1ncnc2c1ncn2[C@@H]1O[C@H](CSCCNC(=O)Nc2ccc(Cl)cc2)[C@@H](O)[C@H]1O", "target": "PRMT3", "assay": "enzyme activity, inhibitor, fluorescence", "IC50": "22 µM"}
{"Compound": "CC1(C)C(/C=C/C=C2/N(CCCc3ccccc3)c3ccc(Cl)cc3C2(C)C)=[N+](CCCc2ccccc2)c2ccc(Cl)cc21", "target": "Protein arginine N-methyltransferase 5 (PRMT5, Homo sapiens, UniProt O14744)", "assay": "enzyme activity, inhibitor, radiometric", "IC50": "2.19 µM"}
{"Compound": "O=C(O)c1ccc(Nc2c(-c3ccc(S(=O)(=O)O)cc3)nc3ccccn23)cc1", "target": "TDP1", "assay": "enzyme activity, inhibitor", "IC50": "> 100 µM"}
{"Compound": "O=C(c1ccc(O)cc1O)[C@H](O)[C@@H](O)c1ccc(O)cc1", "target": "MAOA", "assay": "enzyme activity, inhibitor", "IC50": "0.62 µM"}
{"Compound": "COc1cc(-c2cc(=O)c3c(O)c(OC)c(O[C@@H]4O[C@H](CO)[C@@H](O)[C@H](O)[C@H]4O)cc3o2)ccc1O", "target": "LDHA", "assay": "enzyme activity, inhibitor", "setting": "pH 7.4", "IC50": "153 µM"}
{"Compound": "CC1=C[C@@]2(C[C@H](C)[C@H]3CC=C(CO)C(=O)[C@@H]3O2)OC1=O", "target": "Tyrosine-protein phosphatase non-receptor type 1 (PTPN1, Homo sapiens, UniProt P18031)", "assay": "enzyme activity, inhibitor", "IC50": "41.1 µM"}
{"Compound": "C#CCOc1ccc(/C=C/C(=O)N2CCC(Cc3ccccc3)CC2)cc1OC", "target": "MAOA", "assay": "enzyme activity, inhibitor, fluorescence", "IC50": "45.2 µM"}
{"Compound": "N=C(NCCCSC[C@H]1O[C@@H](n2cnc3c(NCCCc4ccccc4)ncnc32)[C@H](O)[C@@H]1O)NCC1CCCCC1", "target": "PRMT3", "assay": "enzyme activity, inhibitor, fluorescence", "IC50": "> 100 µM"}
{"Compound": "O=c1oc2c(cc1O)oc(=O)c1cc(O)c(O)c(O)c12", "target": "LDHA", "assay": "enzyme activity, inhibitor", "setting": "pH 7.4", "IC50": "104 µM"}
{"Compound": "CC(C)C[C@H](NC(=O)[C@H]1O[C@@H]1C(=O)O)C(=O)NCCCCN=C(N)N", "target": "Cathepsin S (CTSS, Homo sapiens, UniProt P25774)", "assay": "enzyme activity, inhibitor", "IC50": "0.00174 µM"}
{"Compound": "O=C(O)c1ccc(CN2C(=O)c3cccc(NC(=O)c4ccc(Cl)s4)c3C2=O)cc1", "target": "LDHA", "assay": "enzyme activity, inhibitor", "IC50": "0.308 µM"}
{"Compound": "CCn1ncc2c1-c1cnc(N)c(c1)O[C@H](C)c1cc(F)ccc1-c1nn(C)nc1C2", "target": "High affinity nerve growth factor receptor (NTRK1, Homo sapiens, UniProt P04629)", "assay": "enzyme activity, inhibitor", "IC50": "0.26 µM"}
{"Compound": "CN1CCN(c2ccc(Nc3ncc4cc(C#N)c(=O)n(C5CCCC5)c4n3)cc2)CC1", "target": "Tyrosine-protein kinase Lyn (LYN, Homo sapiens, UniProt P07948)", "assay": "enzyme activity, inhibitor", "IC50": "0.0358 µM"}
{"Compound": "O=C(O)CSc1nnc(Br)n1-c1ccc(C2CC2)c2ccccc12", "target": "Broad substrate specificity ATP-binding cassette transporter ABCG2 (ABCG2, Homo sapiens, UniProt Q9UNQ0)", "assay": "transporter uptake, inhibitor", "system": "Caco-2", "setting": "2 h", "IC50": "> 3000 µM"}
{"Compound": "CCN(CC)CCCOc1cc2cc3c(cc2c2nc(OC)c4cc(OC)c(OC)cc4c12)OCO3", "target": "TDP1", "assay": "enzyme activity, inhibitor, fluorescence", "IC50": "5.4 µM"}
